Data as given in ChEMBL document CHEMBL1145831 (J Med Chem, 2003).
Values belong to the compound of their own block, whether it stands above or below them.

Columns and labels:
CCRF-CEM = test: In vitro growth inhibitory activity in the human CCRF-CEM leukemia cell line.; format: functional, cell-based
Summary of the method: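 CCRF-CEM human leukemia cells in log phase, 4.8 × 10⁴ cells per 2 mL well. Medium was RPMI-1640 with 10% dialyzed FBS and 25 mM HEPES. Compounds were serially diluted 1:3 in DMSO and added to duplicate wells, with DMSO-only controls, at 0.5% final DMSO. Cells were exposed 72 h at 37 °C in humidified 5% CO₂, then counted. IC50 in nM.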

Mus musculus [1] = test: In vivo antitumor activity against murine pancreatic adenocarcinoma and measured as % weight loss on a schedule of 3,8days and at a total dose of 16 mg/kg; format: functional
Summary of the method: (§1)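 Body weight loss was tracked in mice implanted with the Panc-03 murine pancreatic adenocarcinoma. Injections were given within 20 min of aqueous preparation from stock solutions, with chlorohydrins acidified using 0.05% citric acid.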

Mus musculus [2] = test: Ratio of the median tumor weight in the treatment group over the median tumor weight in the control group on a schedule of 3,8days and at a total dose of 16 mg/kg; format: functional
Summary of the method: (§2)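 Mice bearing the drug-sensitive murine pancreatic adenocarcinoma Panc-03. Dosing solutions were made in water from stock solutions and injected within 20 min of preparation; chlorohydrins were acidified with 0.05% citric acid. T/C (%) = median tumor weight of the treated group ÷ median tumor weight of controls × 100, calculated when control median tumor weight reached 1 g.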

Mus musculus [3] = test: In vivo antitumor activity against murine pancreatic adenocarcinoma and measured as number of deaths on a schedule of 3,8days and at a total dose of 16 mg/kg; format: ADME, organism-based; design: dose 16 mg/kg; settings: 192 h
Summary of the method: (§3)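 Mice bearing drug-sensitive murine pancreatic adenocarcinoma Panc-03 were dosed on the listed days at the listed total doses. Dosing solutions were made in water from stock solutions and injected within 20 min. Chlorohydrin solutions were acidified with 0.05% citric acid. Tolerance was recorded as body weight loss and number of deaths.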

Mus musculus [4] = test: Log cell kill of tumor bearing mice on a schedule of 3,8days and at a total dose of 16 mg/kg; format: functional, organism-based; design: dose 16 mg/kg
Summary of the method: (§4)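 Panc-03 murine pancreatic adenocarcinoma in mice. Aqueous dosing solutions were prepared from stocks and injected within 20 min; chlorohydrins were acidified with 0.05% citric acid. Log cell kill was calculated from tumor growth delay, the difference in days between treated and control animals to reach 1000 mg tumor weight.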

Mus musculus [5] = test: Log cell kill of tumor bearing mice on a schedule of 10-14 days and at a total dose of 41 mg/kg; format: functional, organism-based; design: dose 41 mg/kg; summary of the method: as §4
Mus musculus [6] = test: In vivo antitumor activity against murine pancreatic adenocarcinoma and measured as number of deaths on a schedule of 10-14 days and at a total dose of 41 mg/kg; format: ADME, organism-based; design: dose 41 mg/kg; summary of the method: as §3
Mus musculus [7] = test: In vivo antitumor activity against murine pancreatic adenocarcinoma and measured as % weight loss on a schedule of 10-14 days and at a total dose of 41 mg/kg; format: functional; summary of the method: as §1
Mus musculus [8] = test: Ratio of the median tumor weight in the treatment group over the median tumor weight in the control group on a schedule of 10-14 days and at a total dose of 41 mg/kg; format: functional; summary of the method: as §2
Mus musculus [9] = test: In vivo antitumor activity against murine pancreatic adenocarcinoma and measured as % weight loss on a schedule of 3,4,6 days and at a total dose of 6 mg/kg; format: functional; summary of the method: as §3
Mus musculus [10] = test: In vivo antitumor activity against murine pancreatic adenocarcinoma and measured as % weight loss on a schedule of 3,4,6 days and at a total dose of 12 mg/kg; format: functional; summary of the method: as §3
Mus musculus [11] = test: Ratio of the median tumor weight in the treatment group over the median tumor weight in the control group on a schedule of 3,4,6,10 days and at a total dose of 3.5 mg/kg; format: functional
Summary of the method: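 Panc-03 murine pancreatic adenocarcinoma in mice, with injectable solutions prepared in water from stock and given within 20 min; chlorohydrins were acidified with 0.05% citric acid. %T/C is median tumor weight of the treated group over that of the control group × 100, calculated when control median tumor weight reaches 1 g. T/C ≤ 42% is taken as significant activity.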

Mus musculus [12] = test: In vivo antitumor activity against murine pancreatic adenocarcinoma and measured as % weight loss on a schedule of 3,4,6,10 days and at a total dose of 3.5 mg/kg; format: functional; summary of the method: as §3
Mus musculus [13] = test: In vivo antitumor activity against murine pancreatic adenocarcinoma and measured as number of deaths on a schedule of 3,4,6 days and at a total dose of 6 mg/kg; format: ADME, organism-based; design: dose 6 mg/kg; settings: 144 h; summary of the method: as §3
Mus musculus [14] = test: In vivo antitumor activity against murine pancreatic adenocarcinoma and measured as number of deaths on a schedule of 3,4,6,10 days and at a total dose of 3.5 mg/kg; format: ADME, organism-based; design: dose 3.5 mg/kg; settings: 240 h; summary of the method: as §3
Mus musculus [15] = test: In vivo antitumor activity against murine pancreatic adenocarcinoma and measured as number of deaths on a schedule of 3,4,6 days and at a total dose of 12 mg/kg; format: ADME, organism-based; design: dose 12 mg/kg; settings: 144 h; summary of the method: as §3

SMILES: COc1ccc([C@H]2O[C@@H]2[C@@H](C)[C@@H]2C/C=C/C(=O)N[C@H](Cc3ccc(OC)c(Cl)c3)C(=O)NCC(C)(C)C(=O)O[C@@H](CC(C)C)C(=O)O2)cc1
IC50 (CCRF-CEM): 0.28 nM

SMILES: COc1ccc(C[C@H]2NC(=O)/C=C/C[C@@H]([C@H](C)[C@H]3O[C@@H]3c3ccc(COC(=O)CNC(=O)OC(C)(C)C)cc3)OC(=O)[C@H](CC(C)C)OC(=O)C(C)(C)CNC2=O)cc1Cl
IC50 (CCRF-CEM): 0.0055 nM

SMILES: COc1cccc2c1C(=O)c1c(O)c3c(c(O)c1C2=O)C[C@@](O)(C(=O)CO)C[C@@H]3O[C@H]1C[C@H](N)[C@H](O)[C@H](C)O1 [DOXORUBICIN]
Weight loss (Mus musculus [1]): -12%
T/C (Mus musculus [2]): 16%
Death (Mus musculus [3]): 0
Log kill (Mus musculus [4]): 1.5

IC50 (CCRF-CEM): 0.004 nM
SMILES: COc1ccc(C[C@H]2NC(=O)/C=C/C[C@@H]([C@H](C)[C@@H](O)[C@@H](Cl)c3ccc(COC(=O)C(C)(C)CN)cc3)OC(=O)[C@H](CC(C)C)OC(=O)C(C)(C)CNC2=O)cc1Cl

SMILES: COc1ccc(C[C@H]2NC(=O)/C=C/C[C@@H]([C@H](C)[C@@H](O)[C@@H](Cl)c3ccc(OC(=O)C(C)(C)CN)cc3)OC(=O)[C@H](CC(C)C)OC(=O)C(C)(C)CNC2=O)cc1Cl
IC50 (CCRF-CEM): 0.79 nM

SMILES: COc1ccc(C[C@H]2NC(=O)/C=C/C[C@@H]([C@H](C)[C@@H](O)[C@@H](Cl)c3ccc(C)c(C)c3)OC(=O)[C@H](CC(C)C)OC(=O)C(C)(C)CNC2=O)cc1Cl
IC50 (CCRF-CEM): 0.6 nM

SMILES: CC(=O)O[C@H]1C(=O)[C@@]2(C)[C@H]([C@H](OC(=O)c3ccccc3)[C@]3(O)C[C@H](OC(=O)[C@H](O)[C@@H](NC(=O)c4ccccc4)c4ccccc4)C(C)=C1C3(C)C)[C@]1(OC(C)=O)CO[C@@H]1C[C@@H]2O [PACLITAXEL]
Log kill (Mus musculus [5]): 4.2
Death (Mus musculus [6]): 0
Weight loss (Mus musculus [7]): -5%
T/C (Mus musculus [8]): 0%

SMILES: COc1ccc(C[C@H]2NC(=O)/C=C/C[C@@H]([C@H](C)/C=C/c3ccc(O)cc3)OC(=O)[C@H](CC(C)C)OC(=O)C(C)(C)CNC2=O)cc1Cl
IC50 (CCRF-CEM): 4 nM

SMILES: CCN(CC)Cc1ccc([C@H]2O[C@@H]2[C@@H](C)[C@@H]2C/C=C/C(=O)N[C@H](Cc3ccc(OC)c(Cl)c3)C(=O)NCC(C)(C)C(=O)O[C@@H](CC(C)C)C(=O)O2)cc1
IC50 (CCRF-CEM): 0.003 nM

IC50 (CCRF-CEM): 100 nM
SMILES: COc1ccc(C[C@H]2NC(=O)/C=C/C[C@@H]([C@H](C)[C@@H]3O[C@H]3c3cc(C)ccc3C)OC(=O)[C@H](CC(C)C)OC(=O)C(C)(C)CNC2=O)cc1Cl

SMILES: CCN(CC)Cc1ccc([C@H](Cl)[C@H](O)[C@@H](C)[C@@H]2C/C=C/C(=O)N[C@H](Cc3ccc(OC)c(Cl)c3)C(=O)NCC(C)(C)C(=O)O[C@@H](CC(C)C)C(=O)O2)cc1
IC50 (CCRF-CEM): 0.005 nM

SMILES: COc1ccc(C[C@H]2NC(=O)/C=C/C[C@@H]([C@H](C)[C@H]3O[C@@H]3c3cccc(C)c3)OC(=O)[C@H](CC(C)C)OC(=O)C(C)(C)CNC2=O)cc1Cl
IC50 (CCRF-CEM): 0.15 nM

SMILES: COc1ccc(C[C@H]2NC(=O)/C=C/C[C@@H]([C@H](C)[C@H]3O[C@@H]3c3ccc(CO)cc3)OC(=O)[C@H](CC(C)C)OC(=O)C(C)(C)CNC2=O)cc1Cl
Weight loss (Mus musculus [9]): -19.5%
Weight loss (Mus musculus [10]): -18.4%
IC50 (CCRF-CEM): 0.004 nM
T/C (Mus musculus [11]): 14%
Weight loss (Mus musculus [12]): 10.5%
Death (Mus musculus [13]): 1
Death (Mus musculus [14]): 0
Death (Mus musculus [15]): 4

SMILES: COc1ccc(C[C@H]2NC(=O)/C=C/C[C@@H]([C@H](C)[C@H]3O[C@@H]3c3ccc(CN4CCN(C(=O)OC(C)(C)C)CC4)cc3)OC(=O)[C@H](CC(C)C)OC(=O)C(C)(C)CNC2=O)cc1Cl
IC50 (CCRF-CEM): 0.001 nM
